{
  "source": "ChEMBL document CHEMBL1138087",
  "about": "“Synthesis and evaluation of N-aryl pyrrolidinones as novel anti-HIV-1 agents. Part 1” (Bioorg Med Chem Lett, 2006)",
  "key": {"[1]": {"tested_on": "Human immunodeficiency virus 1", "assay": "Antiviral activity against wild type HIV1 virus", "format": "functional, organism-based", "summary_of_the_method": "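HEK 293T cells grown in DMEM with 10% FBS and Pen/Strep/Glutamine. Seeded at 700 cells/well, cultured 24 h at 37 °C under 5% CO₂. Serially diluted compound in DMSO added, then 1 h at 37 °C. HIV reporter virus added at MOI about 1.0, cells cultured a further 48 h at 37 °C. Luciferase read-out with Bright-Glo reagent.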"}, "[2]": {"tested_on": "Human immunodeficiency virus 1", "assay": "Antiviral activity against HIV1 K103N/L100I mutant", "format": "functional, organism-based", "summary_of_the_method": "(§1)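 HEK 293T cells grown in DMEM with 10% FBS and Pen/Strep/Glutamine. Cells seeded at 700 cells/well and cultured 24 h at 37 °C under 5% CO₂. Compounds serially diluted in DMSO were added and incubated 1 h at 37 °C. Cells were then infected with HIV reporter virus at MOI ~1.0 and cultured a further 48 h at 37 °C. Read-out was luciferase activity (Bright-Glo).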"}, "[3]": {"tested_on": "Human immunodeficiency virus 1", "assay": "Selectivity for wild type HIV1 virus over HIV1 Y181C mutant", "format": "functional"}, "[4]": {"tested_on": "Human immunodeficiency virus 1", "assay": "Selectivity for wild type HIV1 virus over HIV1 L100I mutant", "format": "functional"}, "[5]": {"tested_on": "HEK293", "assay": "Cytotoxicity against HEK293T cells", "format": "functional", "conditions": "Homo sapiens", "summary_of_the_method": "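293T cells seeded at 700 cells/well and cultured 24 h at 37 °C under 5% CO₂. Serially diluted compound in DMSO added to uninfected cells, then a further 48 h at 37 °C. Viability read by fluorescence after Alamar Blue (diluted 1:1 in DMEM) and 4 h at room temperature.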"}, "[6]": {"tested_on": "Human immunodeficiency virus 1", "assay": "Selectivity for wild type HIV1 virus over HIV1 K103N/L100I mutant", "format": "functional"}, "[7]": {"tested_on": "Human immunodeficiency virus 1", "assay": "Antiviral activity against HIV1 K103N mutant", "format": "functional, organism-based", "summary_of_the_method": "as §1"}, "[8]": {"tested_on": "Human immunodeficiency virus 1", "assay": "Antiviral activity against HIV1 L100I mutant", "format": "functional, organism-based", "summary_of_the_method": "as §1"}, "[9]": {"tested_on": "Human immunodeficiency virus 1", "assay": "Antiviral activity against HIV1 Y181C mutant", "format": "functional, organism-based", "summary_of_the_method": "as §1"}, "[10]": {"tested_on": "Human immunodeficiency virus 1", "assay": "Selectivity for wild type HIV1 virus over HIV1 K103N mutant", "format": "functional"}, "[11]": {"target": "Human immunodeficiency virus type 1 reverse transcriptase (Human immunodeficiency virus 1, UniProt Q72547)", "assay": "Inhibition of HIV1 reverse transcriptase"}},
  "data": [
    {"compound": "COc1ccc([C@H]2CC(=O)N(c3cccc(NS(=O)(=O)c4ccccc4C)c3)C2)cc1OC1CCCC1", "values": [
      {"measurement": "EC50", "setting": "[1]", "result": 0.024, "unit": "µM"},
      {"measurement": "EC50", "setting": "[2]", "result": 0.017, "unit": "µM"},
      {"measurement": "Selectivity ratio", "setting": "[3]", "result": 10},
      {"measurement": "Selectivity ratio", "setting": "[4]", "result": 0.42},
      {"measurement": "CC50", "setting": "[5]", "result": "> 10", "unit": "µM"},
      {"measurement": "Selectivity ratio", "setting": "[6]", "result": 0.7},
      {"measurement": "EC50", "setting": "[7]", "result": 0.117, "unit": "µM"},
      {"measurement": "EC50", "setting": "[8]", "result": 0.01, "unit": "µM"},
      {"measurement": "EC50", "setting": "[9]", "result": 0.246, "unit": "µM"},
      {"measurement": "Selectivity ratio", "setting": "[10]", "result": 4.9}
    ]},
    {"compound": "COc1ccc([C@H]2CC(=O)N(c3cccc(NS(=O)(=O)c4c(F)cccc4F)c3)C2)cc1OC1CCCC1", "values": [
      {"measurement": "EC50", "setting": "[1]", "result": 0.048, "unit": "µM"},
      {"measurement": "EC50", "setting": "[2]", "result": 0.052, "unit": "µM"},
      {"measurement": "Selectivity ratio", "setting": "[3]", "result": 27},
      {"measurement": "Selectivity ratio", "setting": "[4]", "result": 1.4},
      {"measurement": "CC50", "setting": "[5]", "result": "> 10", "unit": "µM"},
      {"measurement": "Selectivity ratio", "setting": "[6]", "result": 1},
      {"measurement": "EC50", "setting": "[7]", "result": 0.451, "unit": "µM"},
      {"measurement": "EC50", "setting": "[8]", "result": 0.068, "unit": "µM"},
      {"measurement": "EC50", "setting": "[9]", "result": 1.3, "unit": "µM"},
      {"measurement": "Selectivity ratio", "setting": "[10]", "result": 9.4}
    ]},
    {"compound": "COc1ccc([C@H]2CC(=O)N(c3cccc(NS(=O)(=O)c4cc(Br)c(Cl)s4)c3)C2)cc1OC1CCCC1", "values": [
      {"measurement": "EC50", "setting": "[1]", "result": 0.046, "unit": "µM"},
      {"measurement": "EC50", "setting": "[2]", "result": 0.095, "unit": "µM"},
      {"measurement": "Selectivity ratio", "setting": "[3]", "result": 16},
      {"measurement": "Selectivity ratio", "setting": "[4]", "result": 0.84},
      {"measurement": "CC50", "setting": "[5]", "result": "> 10", "unit": "µM"},
      {"measurement": "Selectivity ratio", "setting": "[6]", "result": 2},
      {"measurement": "EC50", "setting": "[7]", "result": 0.542, "unit": "µM"},
      {"measurement": "EC50", "setting": "[8]", "result": 0.039, "unit": "µM"},
      {"measurement": "EC50", "setting": "[9]", "result": 0.753, "unit": "µM"},
      {"measurement": "Selectivity ratio", "setting": "[10]", "result": 12}
    ]},
    {"compound": "COc1ccc([C@H]2CC(=O)N(c3cccc(NS(=O)(=O)c4cccc(Cl)c4C)c3)C2)cc1OC1CCCC1", "values": [
      {"measurement": "EC50", "setting": "[1]", "result": 0.02, "unit": "µM"},
      {"measurement": "EC50", "setting": "[2]", "result": 0.01, "unit": "µM"},
      {"measurement": "Selectivity ratio", "setting": "[3]", "result": 19},
      {"measurement": "Selectivity ratio", "setting": "[4]", "result": 0.4},
      {"measurement": "CC50", "setting": "[5]", "result": "> 10", "unit": "µM"},
      {"measurement": "Selectivity ratio", "setting": "[6]", "result": 0.5},
      {"measurement": "EC50", "setting": "[7]", "result": 0.162, "unit": "µM"},
      {"measurement": "EC50", "setting": "[8]", "result": 0.008, "unit": "µM"},
      {"measurement": "EC50", "setting": "[9]", "result": 0.389, "unit": "µM"},
      {"measurement": "Selectivity ratio", "setting": "[10]", "result": 8.1}
    ]},
    {"compound": "COc1ccc([C@H]2CC(=O)N(c3cccc(N)c3)C2)cc1OC1CCCC1", "values": [
      {"measurement": "EC50", "setting": "[1]", "result": 0.125, "unit": "µM"},
      {"measurement": "CC50", "setting": "[5]", "result": "> 10", "unit": "µM"},
      {"measurement": "IC50", "setting": "[11]", "result": 2, "unit": "µM"}
    ]},
    {"compound": "COc1ccc([C@H]2CC(=O)N(c3cccc(NS(=O)(=O)c4cccc(Cl)c4)c3)C2)cc1OC1CCCC1", "values": [
      {"measurement": "EC50", "setting": "[1]", "result": 0.025, "unit": "µM"},
      {"measurement": "EC50", "setting": "[2]", "result": 0.056, "unit": "µM"},
      {"measurement": "Selectivity ratio", "setting": "[3]", "result": 93},
      {"measurement": "Selectivity ratio", "setting": "[4]", "result": 1.6},
      {"measurement": "CC50", "setting": "[5]", "result": "> 10", "unit": "µM"},
      {"measurement": "Selectivity ratio", "setting": "[6]", "result": 2.2},
      {"measurement": "EC50", "setting": "[7]", "result": 0.689, "unit": "µM"},
      {"measurement": "EC50", "setting": "[8]", "result": 0.04, "unit": "µM"},
      {"measurement": "EC50", "setting": "[9]", "result": 2.32, "unit": "µM"},
      {"measurement": "Selectivity ratio", "setting": "[10]", "result": 27}
    ]},
    {"compound": "COc1ccc([C@H]2CC(=O)N(c3cccc(NS(=O)(=O)c4ccccc4Br)c3)C2)cc1OC1CCCC1", "values": [
      {"measurement": "EC50", "setting": "[1]", "result": 0.042, "unit": "µM"},
      {"measurement": "EC50", "setting": "[2]", "result": 0.022, "unit": "µM"},
      {"measurement": "Selectivity ratio", "setting": "[3]", "result": 19},
      {"measurement": "Selectivity ratio", "setting": "[4]", "result": 0.38},
      {"measurement": "CC50", "setting": "[5]", "result": "> 10", "unit": "µM"},
      {"measurement": "Selectivity ratio", "setting": "[6]", "result": 0.52},
      {"measurement": "EC50", "setting": "[7]", "result": 0.292, "unit": "µM"},
      {"measurement": "EC50", "setting": "[8]", "result": 0.016, "unit": "µM"},
      {"measurement": "EC50", "setting": "[9]", "result": 0.794, "unit": "µM"},
      {"measurement": "Selectivity ratio", "setting": "[10]", "result": 6.9}
    ]}
  ]
}
